Test results from ChEMBL document CHEMBL3739255, “Novel Series of Dihydropyridinone P2X7 Receptor Antagonists” (J Med Chem, 2015).
≈ marks a conversion by molar mass, not a printed value.

Assays:
[1] = Solubility of compound by lyophilization solubility assay; type: physicochemical
P2X purinoceptor 7 [2] = biological target: T1, P2X purinoceptor 7 (Homo sapiens, UniProt Q99572); experiment: Antagonist activity at human P2X7R expressed in BzATP-stimulated human 1321N1 cells incubated for 20 mins followed by BzATP stimulation measured every 1 sec for 60 secs followed by 3 sec intervals for 4 mins by FLIPR Ca2+ assay in presence of ionomycin; type: cell-based
T1 sequence (Q99572 whole entry): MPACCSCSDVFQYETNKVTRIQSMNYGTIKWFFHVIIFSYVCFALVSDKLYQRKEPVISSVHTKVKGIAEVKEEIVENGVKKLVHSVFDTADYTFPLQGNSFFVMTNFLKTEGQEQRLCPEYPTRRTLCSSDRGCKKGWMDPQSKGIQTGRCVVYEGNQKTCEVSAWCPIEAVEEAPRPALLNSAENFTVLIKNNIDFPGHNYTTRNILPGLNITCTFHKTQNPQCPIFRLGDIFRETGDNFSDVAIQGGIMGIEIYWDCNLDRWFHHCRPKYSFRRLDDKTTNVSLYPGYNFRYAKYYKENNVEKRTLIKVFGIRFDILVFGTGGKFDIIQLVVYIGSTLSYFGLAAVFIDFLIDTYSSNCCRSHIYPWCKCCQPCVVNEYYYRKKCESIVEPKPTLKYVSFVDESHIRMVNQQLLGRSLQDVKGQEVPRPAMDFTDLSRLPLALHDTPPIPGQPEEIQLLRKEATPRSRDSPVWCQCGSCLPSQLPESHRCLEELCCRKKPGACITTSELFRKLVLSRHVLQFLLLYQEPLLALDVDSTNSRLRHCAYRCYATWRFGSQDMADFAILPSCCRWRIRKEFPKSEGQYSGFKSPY
Outline: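 1321N1 cells stably expressing human P2X7R, stimulated with BzATP; calcium flux read on FLIPR. IC50 is the mean of n ≥ 2 runs, each including a positive control.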

P2X purinoceptor 7 [3] = biological target: T1, P2X purinoceptor 7; experiment: Antagonist activity at P2X7R in human whole blood assessed as inhibition of LPS-induced IL-1beta production incubated for 30 mins followed by ATP addition for 30 mins by ELISA assay; type: tissue-based
Liver microsome [4] = experiment: Drug metabolism in human liver microsomes assessed as GSH adduct UV peak area at 20 uM preincubated for 5 mins followed by NADPH addition measured after 60 mins by LC/MS/MS analysis relative to total area of GSH adduct, other metabolites, parent compound; type: ADME; conditions: 1 h
Liver microsome [5] = experiment: Drug metabolism in rat liver microsomes assessed as GSH adduct UV peak area at 20 uM preincubated for 5 mins followed by NADPH addition measured after 60 mins by LC/MS/MS analysis relative to total area of GSH adduct, other metabolites, parent compound; type: ADME; conditions: 1 h
[6] = Oral bioavailability in rat at 2 mg/kg administered as single dose; type: ADME, organism-based; conditions: in vivo
Outline: (§1)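 Rats given a single dose, iv 0.5 mg/kg or po 2 mg/kg, with n ≥ 2 per time point. Bioavailability is derived from the po and iv exposures. Vdss is reported in L/kg.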

Rattus norvegicus = experiment: Dose normalized AUC in rat at 2 mg/kg, po administered as single dose; type: ADME, organism-based; conditions: in vivo
Outline: (§2)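 Single-dose rat PK: iv at 0.5 mg/kg and po at 2 mg/kg. n ≥ 2 animals per time point. Oral AUC normalized to dose; clearance, Vdss and half-life taken from the iv arm.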

[7] = Clearance in rat at 0.5 mg/kg, iv administered as single dose; type: ADME, organism-based; conditions: in vivo; outline: as §2
[8] = Volume of distribution at steady state in rat at 2 mg/kg, po and 0.5 mg/kg, iv administered as single dose; type: ADME, organism-based; conditions: in vivo, read-out: Vdss; outline: as §1
[9] = Half life in rat at 0.5 mg/kg, iv administered as single dose; type: ADME, organism-based; conditions: in vivo; outline: as §2
Cytochrome P450 2C9 = Cytochrome P450 2C9 (Homo sapiens, UniProt P11712); experiment: Inhibition of human CYP2C9 by fluorescence assay; type: ADME
Outline: (§3)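 IC50 values for CYP3A4, CYP2D6 and CYP2C9 from a fluorescence-based inhibition assay; average of n ≥ 2.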

Cytochrome P450 2D6 = Cytochrome P450 2D6 (Homo sapiens, UniProt P10635); experiment: Inhibition of human CYP2D6 by fluorescence assay; type: ADME; outline: as §3
Cytochrome P450 3A4 = Cytochrome P450 3A4 (Homo sapiens, UniProt P08684); experiment: Inhibition of human CYP3A4 by fluorescence assay; type: ADME; outline: as §3
Salmonella typhimurium = experiment: Genotoxicity in Salmonella typhimurium by Ames test; type: toxicity, organism-based; conditions: salmonella enterica subsp. enterica serovar typhimurium
Liver microsome [10] = experiment: Metabolic stability in human liver microsomes assessed as GSH adduct formation at 20 uM preincubated for 5 mins followed by NADPH addition measured after 60 mins by LC/MS/MS analysis; type: ADME; conditions: 1 h
Outline: (§4)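 Liver microsomes (human or rat) incubated with compound and glutathione. The GSH adduct is quantified by UV chromatography as % relative peak area versus the summed areas of GSH adduct, other metabolites and parent compound.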

Liver microsome [11] = experiment: Metabolic stability in rat liver microsomes assessed as GSH adduct formation at 20 uM preincubated for 5 mins followed by NADPH addition measured after 60 mins by LC/MS/MS analysis; type: ADME; conditions: 1 h; outline: as §4
[12] = Intrinsic clearance in human liver microsomes assessed per mg of protein at 1 uM after 1 hr by LC/MS/MS analysis; type: ADME; conditions: read-out: CLH
[13] = Intrinsic clearance in rat liver microsomes assessed per mg of protein at 1 uM after 1 hr by LC/MS/MS analysis; type: ADME; conditions: read-out: CLH
[14] = Drug degradation in human plasma at 10 uM after 4 hrs by LC/MS/MS analysis; type: ADME, cell-free; conditions: read-out: Drug degradation
[15] = Drug level in solid phase treated with (4S)-N-[4-Chloro-5-(2-hydroxyethoxy)-2-methyl-phenyl]-4-(4-fluorophenyl)-2-oxo-3,4-dihydro-1H-pyridine-5-carboxamide after 1 month; type: physicochemical; conditions: 730.5 h
Liver microsome [16] = experiment: Retention time of the compound in human liver microsomes at 20 uM by LC/UV chromatogram analysis; type: ADME
Liver microsome [17] = experiment: Retention time of the compound in rat liver microsomes at 20 uM by LC/UV chromatogram analysis; type: ADME

Sequence of Cytochrome P450 2D6 (P10635 whole entry): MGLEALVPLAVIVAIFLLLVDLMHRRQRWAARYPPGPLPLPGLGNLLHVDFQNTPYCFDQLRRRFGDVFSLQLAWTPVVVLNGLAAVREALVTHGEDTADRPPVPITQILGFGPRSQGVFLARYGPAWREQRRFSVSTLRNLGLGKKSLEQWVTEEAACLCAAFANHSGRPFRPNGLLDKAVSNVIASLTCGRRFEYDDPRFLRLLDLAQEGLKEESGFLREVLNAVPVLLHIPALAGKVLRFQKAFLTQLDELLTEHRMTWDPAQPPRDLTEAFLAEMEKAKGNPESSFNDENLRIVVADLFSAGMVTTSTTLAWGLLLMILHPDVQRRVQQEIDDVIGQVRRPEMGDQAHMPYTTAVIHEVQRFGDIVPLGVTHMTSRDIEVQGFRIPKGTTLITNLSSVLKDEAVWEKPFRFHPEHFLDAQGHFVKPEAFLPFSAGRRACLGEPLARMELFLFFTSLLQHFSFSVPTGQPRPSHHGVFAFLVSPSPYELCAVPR
Sequence of Cytochrome P450 3A4 (P08684 whole entry): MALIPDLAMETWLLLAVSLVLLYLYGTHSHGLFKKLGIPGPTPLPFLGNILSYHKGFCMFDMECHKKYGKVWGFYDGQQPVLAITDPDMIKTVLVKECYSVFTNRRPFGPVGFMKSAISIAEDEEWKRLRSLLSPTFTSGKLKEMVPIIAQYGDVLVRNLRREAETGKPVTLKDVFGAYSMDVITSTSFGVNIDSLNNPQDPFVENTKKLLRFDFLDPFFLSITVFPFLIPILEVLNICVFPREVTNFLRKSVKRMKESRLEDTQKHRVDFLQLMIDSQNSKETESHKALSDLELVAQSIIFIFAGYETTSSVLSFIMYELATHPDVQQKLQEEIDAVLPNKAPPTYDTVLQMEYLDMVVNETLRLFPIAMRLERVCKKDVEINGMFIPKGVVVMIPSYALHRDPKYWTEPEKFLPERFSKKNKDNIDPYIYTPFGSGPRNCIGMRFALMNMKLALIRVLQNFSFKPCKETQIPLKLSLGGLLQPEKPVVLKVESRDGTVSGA
Sequence of Cytochrome P450 2C9 (P11712 whole entry): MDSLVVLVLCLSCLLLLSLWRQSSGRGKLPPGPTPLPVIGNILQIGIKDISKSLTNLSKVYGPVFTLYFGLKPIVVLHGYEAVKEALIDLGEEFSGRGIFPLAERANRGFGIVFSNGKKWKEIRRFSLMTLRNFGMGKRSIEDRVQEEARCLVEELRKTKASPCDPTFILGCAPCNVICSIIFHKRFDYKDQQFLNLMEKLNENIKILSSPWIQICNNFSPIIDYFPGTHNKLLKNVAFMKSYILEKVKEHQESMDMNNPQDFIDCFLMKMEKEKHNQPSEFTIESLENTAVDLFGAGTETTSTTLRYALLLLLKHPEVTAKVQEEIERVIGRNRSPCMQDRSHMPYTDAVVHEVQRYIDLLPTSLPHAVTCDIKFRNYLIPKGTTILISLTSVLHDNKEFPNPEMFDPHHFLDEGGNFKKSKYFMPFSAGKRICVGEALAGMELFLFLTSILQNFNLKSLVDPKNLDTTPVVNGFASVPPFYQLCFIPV

## COC[C@H](O)Cn1c(=O)cnn(-c2ccc(C)c(NC(=O)C3=CN(C)C(=O)C[C@H]3c3ccc(F)cc3)c2)c1=O
[1]
  solubility: 1020 µg/mL (≈ 1910 µM)
P2X purinoceptor 7 [2]
  IC50: 30 nM
P2X purinoceptor 7 [3]
  IC50: 17 nM
Liver microsome [4]
  Stability: Stable
Liver microsome [5]
  Stability: Stable
[6]
  bioavailability: 20%
Rattus norvegicus
  AUC: 279 ng·h/mL
[7]
  clearance: 23 mL/min/kg
[8]
  Vd: 1.2 L/kg
[9]
  half-life: 4 h
Cytochrome P450 2C9
  IC50: > 50000 nM
Cytochrome P450 2D6
  IC50: > 50000 nM
Cytochrome P450 3A4
  IC50: > 50000 nM
Salmonella typhimurium
  Activity: Non-toxic

## O=C1C=CN(C(=O)Nc2ccc3ncccc3c2Br)[C@H](c2ccc(F)cc2)C1
Liver microsome [10]
  Stability: Stable
Liver microsome [11]
  Stability: Stable

## Cc1ccc(-n2ncccc2=O)cc1NC(=O)C1=CN(C)C(=O)C[C@H]1c1ccc(F)cc1
P2X purinoceptor 7 [3]
  IC50: 33 nM
Salmonella typhimurium
  Activity: Non-toxic

## Cc1ccc(-c2ccn[nH]c2=O)cc1NC(=O)C1=CN(C)C(=O)C[C@H]1c1ccc(F)cc1
P2X purinoceptor 7 [3]
  IC50: 20 nM
Salmonella typhimurium
  Activity: Toxic

## Cc1ccc(-c2ccnn(CCO)c2=O)cc1NC(=O)C1=CN(C)C(=O)C[C@H]1c1ccc(F)cc1
P2X purinoceptor 7 [3]
  IC50: 17 nM
Salmonella typhimurium
  Activity: Non-toxic

## COc1cc(I)c(CC(=O)N2C=CC(=O)CC2c2ccccc2)cc1OC (racemic)
P2X purinoceptor 7 [2]
  IC50: 104 nM
[12]
  microsomal CLint at 1 µM: 168 µL/min/mg
[13]
  microsomal CLint at 1 µM: 548 µL/min/mg

## COc1cc(Br)c(CC(=O)N2C=CC(=O)CC2c2ccccc2)cc1OC (racemic)
P2X purinoceptor 7 [2]
  IC50: 92 nM
[12]
  microsomal CLint at 1 µM: 153 µL/min/mg
[13]
  microsomal CLint at 1 µM: 490 µL/min/mg

## Cc1ccc(-c2ccnn(C)c2=O)cc1NC(=O)C1=CN(C)C(=O)C[C@H]1c1ccc(F)cc1
P2X purinoceptor 7 [3]
  IC50: 6 nM
Salmonella typhimurium
  Activity: Toxic

## Cc1cc(Cl)c(OCCO)cc1NC(=O)N1C=CC(=O)C[C@H]1c1ccc(F)cc1
P2X purinoceptor 7 [2]
  IC50: 9 nM
[14]
  metabolised at 4 h, 10 µM: 50%

## COc1cc(NC(=O)N2C=CC(=O)C[C@H]2c2ccc(F)cc2)c(Br)cc1Cl
P2X purinoceptor 7 [2]
  IC50: 37 nM

## Cc1cc(Cl)c(OCCO)cc1N
[15]
  Drug metabolism: metabolite_detected
Salmonella typhimurium
  Activity: Toxic

## Cc1ccc(-n2ccccc2=O)cc1NC(=O)C1=CN(C)C(=O)N[C@H]1c1ccc(F)cc1
P2X purinoceptor 7 [2]
  IC50: 22 nM
P2X purinoceptor 7 [3]
  IC50: 21 nM
Salmonella typhimurium
  Activity: Non-toxic

## COc1cc(I)c(CC(=O)N2C=CC(=O)C[C@H]2c2ccccc2)cc1OC
P2X purinoceptor 7 [2]
  IC50: 38 nM

## CN1C=C(C(=O)Nc2cc(-c3ccn[nH]c3=O)ccc2F)[C@H](c2ccc(F)cc2)CC1=O
P2X purinoceptor 7 [2]
  IC50: 26 nM
P2X purinoceptor 7 [3]
  IC50: 27 nM
Salmonella typhimurium
  Activity: Non-toxic

## COc1cc(Br)c(NC(=O)N2C=CC(=O)C[C@H]2c2ccc(F)cc2)cc1OC
Liver microsome [16]
  Retention_time: 16.58 min
Liver microsome [17]
  Retention_time: 16.58 min
P2X purinoceptor 7 [2]
  IC50: 9 nM

## O=C1C=CN(C(=O)Nc2cc(OCCO)c(Cl)cc2Br)[C@H](c2ccc(F)cc2)C1
P2X purinoceptor 7 [2]
  IC50: 40 nM

## Cc1cc2cnn(CCO)c2cc1NC(=O)C1=CNC(=O)C[C@H]1c1ccc(F)cc1
P2X purinoceptor 7 [2]
  IC50: 23 nM
P2X purinoceptor 7 [3]
  IC50: 47 nM

## COc1cc(C)c(NC(=O)N2C=CC(=O)C[C@H]2c2ccc(F)cc2)cc1OC
P2X purinoceptor 7 [2]
  IC50: 12 nM
[12]
  microsomal CLint at 1 µM: 8.2 µL/min/mg
[13]
  microsomal CLint at 1 µM: 25 µL/min/mg

## COc1cc(NC(=O)N2C=CC(=O)C[C@H]2c2ccccc2)c(Br)cc1Cl
P2X purinoceptor 7 [2]
  IC50: 33 nM

## COc1cc(Br)c(NC(=O)N2C=CC(=O)CC2c2ccccc2)cc1OC (racemic)
P2X purinoceptor 7 [2]
  IC50: 39 nM
[12]
  microsomal CLint at 1 µM: 22 µL/min/mg
[13]
  microsomal CLint at 1 µM: 78 µL/min/mg

## COc1cc(NC(=O)N2C=CC(=O)C[C@H]2c2ccc(F)cc2)c(Br)c(SC[C@H](NC(=O)CC[C@H](N)C(=O)O)C(=O)NCC(=O)O)c1O
Liver microsome [16]
  Retention_time: 10.74 min
Liver microsome [17]
  Retention_time: 10.74 min

## COc1cc(C)c(C)c(NC(=O)C2=CNC(=O)C[C@H]2c2ccc(F)cc2)c1
P2X purinoceptor 7 [2]
  IC50: 9 nM

## COc1cc(NC(=O)N2C=CC(=O)C[C@H]2c2ccc(F)cc2)c(Br)cc1F
P2X purinoceptor 7 [2]
  IC50: 32 nM

## COc1cc(I)c(CC(=O)N2C=CC(=O)C[C@@H]2c2ccccc2)cc1OC
P2X purinoceptor 7 [2]
  IC50: 3800 nM

## Cc1cc(F)c(-c2ccnn(C)c2=O)cc1NC(=O)C1=CN(C)C(=O)C[C@H]1c1ccc(F)cc1
[1]
  solubility: 322 µg/mL (≈ 693 µM)
P2X purinoceptor 7 [2]
  IC50: 8 nM
P2X purinoceptor 7 [3]
  IC50: 13 nM
Liver microsome [4]
  Stability: Stable
[6]
  bioavailability: 64%
Rattus norvegicus
  AUC: 1121 ng·h/mL
[7]
  clearance: 17 mL/min/kg
[8]
  Vd: 1 L/kg
[9]
  half-life: 1 h
Cytochrome P450 2C9
  IC50: > 32000 nM
Cytochrome P450 2D6
  IC50: > 32000 nM
Cytochrome P450 3A4
  IC50: > 32000 nM
Salmonella typhimurium
  Activity: Non-toxic

## COc1cc(NC(=O)N2C=CC(=O)C[C@@H]2c2ccccc2)c(Br)cc1Cl
P2X purinoceptor 7 [2]
  IC50: > 10000 nM

## COc1cc(Br)c(NC(=O)C2=CNC(=O)C[C@H]2c2cccc(F)c2)cc1OC
P2X purinoceptor 7 [2]
  IC50: 9 nM
P2X purinoceptor 7 [3]
  IC50: 107 nM
